Measurements taken from ChEMBL document CHEMBL1126728, “Synthesis and biochemical evaluation of the CBI-PDE-I-dimer, a benzannelated analog of (+)-CC-1065 that also produces delayed toxicity in mice” (J Med Chem, 1993).

Key:
L1210 [1] = experiment: In vitro cytotoxicity against mouse leukemia L1210 cells; format: functional, cell-based
Method in brief: (§1)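 L1210 mouse leukemia cells in RPMI 1634 supplemented with 5% fetal calf serum, 0.075% sodium bicarbonate, penicillin and streptomycin. Drug added to cultures at about 5 × 10^3 cells/mL, incubated 3 days at 37 °C. Cell number counted with a Coulter counter; IC50 in nM, run side by side with the corresponding CPI analog.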

Mus musculus [2] = experiment: Median day of death (MDD) in normal (Non tumor bearing) mice treated with a single i.v. dose at 100 ug/kg; format: functional
Method in brief: (§2)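 Non-tumor-bearing mice got one intravenous injection in a vehicle of 2% DMA, 10% Emulphor EL-620P and 88% sterile water. Survival was followed for 90 days, which ended the experiment. Six mice per dose group; the value is the median day of death. Deaths after more than 28 days counted as delayed.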

Mus musculus [3] = experiment: Optimum antitumor dose (OD) against L1210 mouse leukemia cells implanted intraperitoneally in CD2F1 mice; format: functional
Method in brief: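 L1210 cells passaged in DBA/2 female mice, implanted ip (10^6 cells/mouse) in CD2F1 mice, 6 per group, on day 0. Single iv dose 24 h later (day 1) in 2% DMA, 10% Emulphor EL-620P, 88% sterile water; dose response run. Optimum dose (µg/kg) is the dose giving greatest ILS (median survival) with ≤15% drug-related deaths.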

Mus musculus [4] = experiment: in vivo percent increase in lifespan (ILS) at the optimum dose in L1210 cells; format: functional
Method in brief: (§3)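 L1210 leukemia, passaged in syngeneic DBA/2 female mice, was implanted i.p. at 10^6 cells/mouse on day 0; one i.v. dose on day 1 (2% DMA/10% Emulphor EL-620P/88% water); 6 mice per group; dose-response run. Optimal dose = greatest efficacy with ≤15% drug-related deaths. %ILS = (median survival treated/median survival vehicle control − 1) × 100, counting long-term survivors.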

Mus musculus [5] = experiment: Median day of death (MDD) in normal (Non tumor bearing) mice treated with a single i.v. dose at 200 ug/kg; format: functional; method in brief: as §2
Mus musculus [6] = experiment: Median day of death (MDD) in normal (Non tumor bearing) mice treated with a single i.v. dose at 50 ug/kg; format: functional; method in brief: as §2
Mus musculus [7] = experiment: Median day of death (MDD) in normal (Non tumor bearing) mice treated with a single i.v. dose at 25 ug/kg; format: functional; method in brief: as §2
L1210 [8] = experiment: In vitro cytotoxicity against mouse leukemia L1210 cells was determined; format: functional, cell-based; method in brief: as §1
Mus musculus [9] = experiment: Median day of death (MDD) in normal (Non tumor bearing) mice treated with a single i.v. dose at 400 ug/kg; format: functional; method in brief: as §2
Mus musculus [10] = experiment: Optimum antitumor dose (OD) against L1210 mouse leukemia cells implanted intraperitoneally in CD2F1 mice (Highest dose tested); format: functional; method in brief: as §3

| SMILES | OD (Mus musculus [3]) [mg/kg] | ILS (Mus musculus [4]) [%] | IC50 (L1210 [8]) [nM] | further results |
| --- | --- | --- | --- | --- |
| OC1=CC2=NCC3C[C@]23c2ccccc21 (some centres not stated) |  |  |  | IC50 (L1210 [1]): 6600 nM |
| COc1c(O)c2c(c3cc(C(=O)N4CCc5c4c(O)c(OC)c4[nH]c(C(=O)N6CC7C[C@@]78C6=CC(=O)c6ccccc68)cc54)[nH]c13)CCN2C(N)=O (some centres not stated) | 0.2 | 28 | 0.02 | MDD (Mus musculus [2]): 41; MDD (Mus musculus [5]): 38; MDD (Mus musculus [6]): 42; MDD (Mus musculus [7]): 48; MDD (Mus musculus [9]): 5 |
| Cc1c[nH]c2c1[C@@]13CC1CN(C(=O)c1cc4cc(NC(=O)c5cc6ccccc6[nH]5)ccc4[nH]1)C3=CC2=O (some centres not stated) | 0.1 | 83 |  | MDD (Mus musculus [5]): 3 |
| OC1=CC2=NCC3C[C@@]23c2ccccc21 (some centres not stated) |  |  | 230 |  |
| O=C1C=C2N(C(=O)c3cc4ccccc4[nH]3)CC3C[C@@]23c2ccccc21 (single isomer, unassigned; (+)) | 0.8 | 50 | 0.1 |  |
| O=C(Nc1ccc2[nH]c(C(=O)N3CC4C[C@@]45C3=CC(=O)c3ccccc35)cc2c1)c1cc2ccccc2[nH]1 (single isomer, unassigned; (+)) | 0.1 | 67 | 0.006 | MDD (Mus musculus [5]): 7 |
| CC(=O)N1CC2C[C@@]23C1=CC(=O)c1ccccc13 (single isomer, unassigned; (+)) |  |  | 5 |  |
| COc1c(O)c2c(c3cc(C(=O)N4CCc5c4c(O)c(OC)c4[nH]c(C(=O)N6CC7C[C@]78C6=CC(=O)c6ccccc68)cc54)[nH]c13)CCN2C(N)=O (single isomer, unassigned; (-)) | 0.2 | 6 | 0.01 | MDD (Mus musculus [9]): 5 |
| O=C1C=C2N(C(=O)c3cc4ccccc4[nH]3)CC3C[C@]23c2ccccc21 (single isomer, unassigned; (-)) |  |  | 12 |  |
| O=C(Nc1ccc2[nH]c(C(=O)N3CC4C[C@]45C3=CC(=O)c3ccccc35)cc2c1)c1cc2ccccc2[nH]1 (single isomer, unassigned; (-)) |  | 50 | 0.3 | OD (Mus musculus [10]): 1.6 mg/kg |
| CC(=O)N1CC2C[C@]23C1=CC(=O)c1ccccc13 (single isomer, unassigned; (-)) |  |  | 70 |  |
| COc1c(O)c2c(c3cc(C(=O)N4CCc5c4c(O)c(OC)c4[nH]c(C(=O)N6C[C@H]7C[C@@]78C6=CC(=O)c6[nH]cc(C)c68)cc54)[nH]c13)CCN2C(N)=O [(+)-CC-1065] |  |  |  | MDD (Mus musculus [6]): 41; MDD (Mus musculus [7]): 42 |
